In ChEMBL document CHEMBL1795269, “Novel (E)-5-styryl-2,2'-bithiophene derivatives as ligands for β-amyloid plaques” (Eur J Med Chem, 2011):

Key:
[1] = Octanol-phosphate buffer partition coefficient, log D of the compound at pH 7.4; format: physicochemical
Outline: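 Radiotracer added to premixed n-octanol (3 g) and PBS (0.05 M, pH 7.4; 3 g), and partitioned between the two phases.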

[2] = test system: Blood; assay: Biodistribution in Kunming mouse blood at 1 uCi, iv after 2 mins by gamma counting; format: ADME, organism-based; details: in vivo
Outline: (§1)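 Female normal KunMing mice, about 20 g. [125I]-labelled tracer (1 μCi) in 100 μL saline injected into the tail vein. Mice killed at set times after injection; organs removed, weighed and counted in a gamma counter. %ID/g of wet tissue calculated against diluted aliquots of the injected dose.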

[3] = test system: Blood; assay: Biodistribution in Kunming mouse blood at 1 uCi, iv after 15 mins by gamma counting; format: ADME, organism-based; details: in vivo, 0.25 h; outline: as §1
[4] = test system: Blood; assay: Biodistribution in Kunming mouse blood at 1 uCi, iv after 30 mins by gamma counting; format: ADME, organism-based; details: in vivo, 0.5 h; outline: as §1
[5] = test system: Blood; assay: Biodistribution in Kunming mouse blood at 1 uCi, iv after 60 mins by gamma counting; format: ADME, organism-based; details: in vivo, 1 h; outline: as §1
[6] = test system: Blood; assay: Biodistribution in Kunming mouse blood at 1 uCi, iv after 120 mins by gamma counting; format: ADME, organism-based; details: in vivo, 2 h; outline: as §1
[7] = test system: Brain; assay: Biodistribution in Kunming mouse brain at 1 uCi, iv after 2 mins by gamma counting; format: ADME, organism-based; details: in vivo; outline: as §1
[8] = test system: Brain; assay: Biodistribution in Kunming mouse brain at 1 uCi, iv after 15 mins by gamma counting; format: ADME, organism-based; details: in vivo, 0.25 h; outline: as §1
[9] = test system: Brain; assay: Biodistribution in Kunming mouse brain at 1 uCi, iv after 30 mins by gamma counting; format: ADME, organism-based; details: in vivo, 0.5 h; outline: as §1
[10] = test system: Brain; assay: Biodistribution in Kunming mouse brain at 1 uCi, iv after 60 mins by gamma counting; format: ADME, organism-based; details: in vivo, 1 h; outline: as §1
[11] = test system: Brain; assay: Biodistribution in Kunming mouse brain at 1 uCi, iv after 120 mins by gamma counting; format: ADME, organism-based; details: in vivo, 2 h; outline: as §1
[12] = test system: Heart; assay: Biodistribution in Kunming mouse heart at 1 uCi, iv after 2 mins by gamma counting; format: ADME, organism-based; details: in vivo; outline: as §1
[13] = test system: Heart; assay: Biodistribution in Kunming mouse heart at 1 uCi, iv after 15 mins by gamma counting; format: ADME, organism-based; details: in vivo, 0.25 h; outline: as §1
[14] = test system: Heart; assay: Biodistribution in Kunming mouse heart at 1 uCi, iv after 30 mins by gamma counting; format: ADME, organism-based; details: in vivo, 0.5 h; outline: as §1
[15] = test system: Heart; assay: Biodistribution in Kunming mouse heart at 1 uCi, iv after 60 mins by gamma counting; format: ADME, organism-based; details: in vivo, 1 h; outline: as §1
[16] = test system: Heart; assay: Biodistribution in Kunming mouse heart at 1 uCi, iv after 120 mins by gamma counting; format: ADME, organism-based; details: in vivo, 2 h; outline: as §1
[17] = test system: Liver; assay: Biodistribution in Kunming mouse liver at 1 uCi, iv after 2 mins by gamma counting; format: ADME, organism-based; details: in vivo; outline: as §1
[18] = test system: Liver; assay: Biodistribution in Kunming mouse liver at 1 uCi, iv after 15 mins by gamma counting; format: ADME, organism-based; details: in vivo, 0.25 h; outline: as §1
[19] = test system: Liver; assay: Biodistribution in Kunming mouse liver at 1 uCi, iv after 30 mins by gamma counting; format: ADME, organism-based; details: in vivo, 0.5 h; outline: as §1
[20] = test system: Liver; assay: Biodistribution in Kunming mouse liver at 1 uCi, iv after 60 mins by gamma counting; format: ADME, organism-based; details: in vivo, 1 h; outline: as §1
[21] = test system: Liver; assay: Biodistribution in Kunming mouse liver at 1 uCi, iv after 120 mins by gamma counting; format: ADME, organism-based; details: in vivo, 2 h; outline: as §1
[22] = test system: Spleen; assay: Biodistribution in Kunming mouse spleen at 1 uCi, iv after 2 mins by gamma counting; format: ADME, organism-based; details: in vivo; outline: as §1
[23] = test system: Spleen; assay: Biodistribution in Kunming mouse spleen at 1 uCi, iv after 15 mins by gamma counting; format: ADME, organism-based; details: in vivo, 0.25 h; outline: as §1
[24] = test system: Spleen; assay: Biodistribution in Kunming mouse spleen at 1 uCi, iv after 30 mins by gamma counting; format: ADME, organism-based; details: in vivo, 0.5 h; outline: as §1
[25] = test system: Spleen; assay: Biodistribution in Kunming mouse spleen at 1 uCi, iv after 60 mins by gamma counting; format: ADME, organism-based; details: in vivo, 1 h; outline: as §1
[26] = test system: Spleen; assay: Biodistribution in Kunming mouse spleen at 1 uCi, iv after 120 mins by gamma counting; format: ADME, organism-based; details: in vivo, 2 h; outline: as §1
[27] = test system: Lung; assay: Biodistribution in Kunming mouse lung at 1 uCi, iv after 2 mins by gamma counting; format: ADME, organism-based; details: in vivo; outline: as §1
[28] = test system: Lung; assay: Biodistribution in Kunming mouse lung at 1 uCi, iv after 15 mins by gamma counting; format: ADME, organism-based; details: in vivo, 0.25 h; outline: as §1
[29] = test system: Lung; assay: Biodistribution in Kunming mouse lung at 1 uCi, iv after 30 mins by gamma counting; format: ADME, organism-based; details: in vivo, 0.5 h; outline: as §1
[30] = test system: Lung; assay: Biodistribution in Kunming mouse lung at 1 uCi, iv after 60 mins by gamma counting; format: ADME, organism-based; details: in vivo, 1 h; outline: as §1
[31] = test system: Lung; assay: Biodistribution in Kunming mouse lung at 1 uCi, iv after 120 mins by gamma counting; format: ADME, organism-based; details: in vivo, 2 h; outline: as §1
[32] = test system: Kidney; assay: Biodistribution in Kunming mouse kidney at 1 uCi, iv after 2 mins by gamma counting; format: ADME, organism-based; details: in vivo; outline: as §1
[33] = test system: Kidney; assay: Biodistribution in Kunming mouse kidney at 1 uCi, iv after 15 mins by gamma counting; format: ADME, organism-based; details: in vivo, 0.25 h; outline: as §1
[34] = test system: Kidney; assay: Biodistribution in Kunming mouse kidney at 1 uCi, iv after 60 mins by gamma counting; format: ADME, organism-based; details: in vivo, 1 h; outline: as §1
[35] = test system: Kidney; assay: Biodistribution in Kunming mouse kidney at 1 uCi, iv after 120 mins by gamma counting; format: ADME, organism-based; details: in vivo, 2 h; outline: as §1
[36] = test system: Stomach; assay: Biodistribution in Kunming mouse stomach assessed per organ at 1 uCi, iv after 2 mins by gamma counting; format: ADME, organism-based; details: in vivo; outline: as §1
[37] = test system: Stomach; assay: Biodistribution in Kunming mouse stomach assessed per organ at 1 uCi, iv after 15 mins by gamma counting; format: ADME, organism-based; details: in vivo, 0.25 h; outline: as §1
[38] = test system: Stomach; assay: Biodistribution in Kunming mouse stomach assessed per organ at 1 uCi, iv after 30 mins by gamma counting; format: ADME, organism-based; details: in vivo, 0.5 h; outline: as §1
[39] = test system: Stomach; assay: Biodistribution in Kunming mouse stomach assessed per organ at 1 uCi, iv after 60 mins by gamma counting; format: ADME, organism-based; details: in vivo, 1 h
[40] = test system: Stomach; assay: Biodistribution in Kunming mouse stomach assessed per organ at 1 uCi, iv after 120 mins by gamma counting; format: ADME, organism-based; details: in vivo, 2 h; outline: as §1
[41] = test system: Muscle tissue; assay: Biodistribution in Kunming mouse muscle at 1 uCi, iv after 2 mins by gamma counting; format: ADME, organism-based; details: in vivo; outline: as §1
[42] = test system: Muscle tissue; assay: Biodistribution in Kunming mouse muscle at 1 uCi, iv after 15 mins by gamma counting; format: ADME, organism-based; details: in vivo, 0.25 h; outline: as §1
[43] = test system: Muscle tissue; assay: Biodistribution in Kunming mouse muscle at 1 uCi, iv after 30 mins by gamma counting; format: ADME, organism-based; details: in vivo, 0.5 h; outline: as §1
[44] = test system: Muscle tissue; assay: Biodistribution in Kunming mouse muscle at 1 uCi, iv after 60 mins by gamma counting; format: ADME, organism-based; details: in vivo, 1 h; outline: as §1
[45] = test system: Muscle tissue; assay: Biodistribution in Kunming mouse muscle at 1 uCi, iv after 120 mins by gamma counting; format: ADME, organism-based; details: in vivo, 2 h; outline: as §1
[46] = test system: Kidney; assay: Biodistribution in Kunming mouse kidney at 1 uCi, iv after 30 mins by gamma counting; format: ADME, organism-based; details: in vivo, 0.5 h; outline: as §1

## [125I]c1ccc(/C=C/c2ccc(-c3cccs3)s2)cc1
[1]
  logD: 3.31
[2]
  Drug uptake: 12.1 % ID/g
[3]
  Drug uptake: 1.38 % ID/g
[4]
  Drug uptake: 1.16 % ID/g
[5]
  Drug uptake: 1.29 % ID/g
[6]
  Drug uptake: 1.76 % ID/g
[7]
  Drug uptake: 2.11 % ID/g
[8]
  Drug uptake: 0.42 % ID/g
[9]
  Drug uptake: 0.41 % ID/g
[10]
  Drug uptake: 0.47 % ID/g
[11]
  Drug uptake: 0.55 % ID/g
[12]
  Drug uptake: 5.53 % ID/g
[13]
  Drug uptake: 3.37 % ID/g
[14]
  Drug uptake: 3.35 % ID/g
[15]
  Drug uptake: 2.09 % ID/g
[16]
  Drug uptake: 3.39 % ID/g
[17]
  Drug uptake: 47.12 % ID/g
[18]
  Drug uptake: 40.18 % ID/g
[19]
  Drug uptake: 42.17 % ID/g
[20]
  Drug uptake: 47.7 % ID/g
[21]
  Drug uptake: 45.74 % ID/g
[22]
  Drug uptake: 11.46 % ID/g
[23]
  Drug uptake: 12.61 % ID/g
[24]
  Drug uptake: 14.82 % ID/g
[25]
  Drug uptake: 14.58 % ID/g
[26]
  Drug uptake: 21.98 % ID/g
[27]
  Drug uptake: 20.89 % ID/g
[28]
  Drug uptake: 18.99 % ID/g
[29]
  Drug uptake: 15.69 % ID/g
[30]
  Drug uptake: 12.99 % ID/g
[31]
  Drug uptake: 6.29 % ID/g
[32]
  Drug uptake: 4.69 % ID/g
[33]
  Drug uptake: 4.37 % ID/g
[34]
  Drug uptake: 4.91 % ID/g
[35]
  Drug uptake: 6.35 % ID/g
[36]
  Drug uptake: 0.61 %ID
[37]
  Drug uptake: 1.48 %ID
[38]
  Drug uptake: 3.25 %ID
[39]
  Drug uptake: 4.28 %ID
[40]
  Drug uptake: 3.36 %ID
[41]
  Drug uptake: 0.85 % ID/g
[42]
  Drug uptake: 0.97 % ID/g
[43]
  Drug uptake: 1.25 % ID/g
[44]
  Drug uptake: 0.93 % ID/g
[45]
  Drug uptake: 0.76 % ID/g
[46]
  Drug uptake: 4.56 % ID/g
